# Test results taken from ChEMBL document CHEMBL3217724, “Synthesis and evaluation of a series of benzothiophene acrylonitrile analogs as anticancer agents” (Medchemcomm, 2013).
# Active and inactive are the calls of the source. The rule behind the calls is not given here.
# What was measured:
# SK-MEL-2 = assay: Growth inhibition of human SK-MEL-2 cells; format: functional
# Procedure, shortened: (§1)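 NCI 60-human-cancer-cell-line panel, five-dose screen after a preliminary screen. GI50 is the molar concentration giving 50% growth inhibition.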
# [1] = Growth inhibition of human HCT15 cells; format: functional; conditions: HCT-15; procedure, shortened: as §1
# HCT-116 = assay: Growth inhibition of human HCT116 cells; format: functional; procedure, shortened: as §1
# SR = assay: Growth inhibition of human SR cells; format: functional
# Procedure, shortened: (§2)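 NCI 60-cell-line panel, five-dose screen; GI50 is the molar concentration giving 50% growth inhibition.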
# SN12C = assay: Growth inhibition of human SN12C cells; format: functional; procedure, shortened: as §2
# [2] = Growth inhibition of human HOP92 cells; format: functional; conditions: HOP-92; procedure, shortened: as §1
# CCRF-CEM = assay: Growth inhibition of human CCRF-CEM cells; format: functional; procedure, shortened: as §1
# HOP-62 = assay: Growth inhibition of human HOP62 cells; format: functional; procedure, shortened: as §1
# PC-3 [3] = assay: Induction of apoptosis in human PC3 cells assessed as formation of mitotic castastrophe at 10 to 100 nM after 72 hrs by Hoechst 33342 staining; format: functional, cell-based
# Procedure, shortened: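 PC3 prostate cancer cells were treated 72 h at 10 and 100 nM. Nuclei were stained with Hoechst 33342 and visualized by fluorescence imaging.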
# T47D = assay: Growth inhibition of human T47D cells; format: functional; procedure, shortened: as §2
# M14 = assay: Growth inhibition of human M14 cells; format: functional; procedure, shortened: as §1
# [4] = Growth inhibition of human RXF393 cells; format: functional; conditions: RXF 393; procedure, shortened: as §1
# [5] = Growth inhibition of human MOLT4 cells; format: functional; conditions: MOLT-4; procedure, shortened: as §1
# K562 = assay: Growth inhibition of human K562 cells; format: functional; procedure, shortened: as §1
# [6] = Growth inhibition of human EKVX cells; format: functional; procedure, shortened: as §1
# [7] = target: Tubulin beta (Homo sapiens) (UniProt P68371+Q9H4B7+Q13509+P04350+Q3ZCM7+P07437+Q13885+Q9BVA1+Q9BUF5+A6NNZ2); assay: Inhibition of tubulin beta in human PC3 cells assessed as multiple spindle-poles formation at 100 nM after 24 hrs by DAPI-staining based immunofluorescence assay; format: cell-based; conditions: PC-3
# Procedure, shortened: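 PC3 cells were treated 24 h at 100 nM, with docetaxel 100 nM for comparison. Tubulin immunofluorescence with DAPI nuclear counterstain was used to score chromosome overduplication and multiple spindle poles.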
# LLC-PK1 = assay: Resistance factor, ratio of GI50 for pig LLC-PK1 cells expressing MDR1 to GI50 for pig LLC-PK1 cells; parameters: species or system Sus scrofa
# Procedure, shortened: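 Porcine epithelial L-MDR1 (P-gp expressing) cells and their non-expressing parent line were exposed to compound for 72 h. Viability was read with AlamarBlue dye and GI50 derived. P-gp expression was verified by Western blot with β-actin as loading control. The resistance ratio compares GI50 in MDR1 versus parent cells.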
# PC-3 [8] = assay: cells; conditions: Homo sapiens, PC-3, 72 h
# SW-620 = assay: Growth inhibition of human SW620 cells; format: functional; procedure, shortened: as §2
# NCI-H522 = assay: Growth inhibition of human NCI-H522 cells; format: functional; procedure, shortened: as §1
# [9] = Growth inhibition of human OVCAR3 cells; format: functional; conditions: OVCAR-3; procedure, shortened: as §1
# NCI-H322M = assay: Growth inhibition of human NCI-H322M cells; format: functional; procedure, shortened: as §1
# NCI-H23 = assay: Growth inhibition of human NCI-H23 cells; format: functional; procedure, shortened: as §1
# [10] = Growth inhibition of human UO31 cells; format: functional; conditions: UO-31; procedure, shortened: as §2
# A549 = assay: Growth inhibition of human A549 cells; format: functional; procedure, shortened: as §1
# [11] = Growth inhibition of human SF295 cells; format: functional; conditions: SF-295; procedure, shortened: as §1
# SNB-75 = assay: Growth inhibition of human SNB75 cells; format: functional; procedure, shortened: as §2
# SK-OV-3 = assay: Growth inhibition of human SKOV3 cells; format: functional; procedure, shortened: as §2
# KM12 = assay: Growth inhibition of human KM12 cells; format: functional; procedure, shortened: as §1
# HT-29 = assay: Growth inhibition of human HT-29 cells; format: functional; procedure, shortened: as §1
# SNB-19 = assay: Growth inhibition of human SNB19 cells; format: functional; procedure, shortened: as §2
# COLO 205 = assay: Growth inhibition of human COLO205 cells; format: functional; procedure, shortened: as §1
# U-251 = assay: Growth inhibition of human U251 cells; format: functional; procedure, shortened: as §2
# NCI-H460 = assay: Growth inhibition of human NCI-H460 cells; format: functional; procedure, shortened: as §1
compound,measurement,setting,value
COc1cc(/C(C#N)=C/c2cc3ccccc3s2)cc(OC)c1OC,GI50,SK-MEL-2,41.6 nM
same,GI50,[1],46.1 nM
same,GI50,HCT-116,49.4 nM
same,GI50,SR,46.6 nM
same,GI50,SN12C,68.4 nM
same,GI50,[2],17.9 nM
same,GI50,CCRF-CEM,25.1 nM
same,GI50,HOP-62,98.9 nM
same,Activity,PC-3 [3],Active
same,GI50,T47D,> 100 nM
same,GI50,M14,37.9 nM
same,GI50,[4],24.9 nM
same,GI50,[5],39.7 nM
same,GI50,K562,30.4 nM
same,GI50,[6],52.1 nM
same,inhibition,[7],Active
same,RatioGI50,LLC-PK1,1.2
same,GI50,PC-3 [8],7.6 nM
same,GI50,SW-620,40.8 nM
same,GI50,NCI-H522,29.7 nM
same,GI50,[9],23 nM
same,GI50,NCI-H322M,51.7 nM
same,GI50,NCI-H23,52.3 nM
same,GI50,[10],52.4 nM
same,GI50,A549,41.2 nM
same,GI50,[11],33.7 nM
same,GI50,SNB-75,41.5 nM
same,GI50,SK-OV-3,47.2 nM
same,GI50,KM12,22.2 nM
same,GI50,HT-29,31.9 nM
same,GI50,SNB-19,44 nM
same,GI50,COLO 205,46.9 nM
same,GI50,U-251,50 nM
same,GI50,NCI-H460,35.9 nM
